MT stabilizer = microtubule stabilization, imaging screen. % tubulin-high responders, % at 10 µM. 200,000 compounds, 0.83% hits. AID 2205. HeLa tubulin immunostaining HCS, 24 h; share of cells brighter than vehicle mean+2SD;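 active means plate Z-score above 3 for both tubulin-high and condensed-nucleus cell shares, with cell loss under 80%, at 10 µM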;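 further: anti alpha tubulin signal scored within the nucleus-defined area of each cell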
b-catenin transl = alters nuclear translocation of beta-catenin in HeLa cells; 190,000 compounds, 0.3% hits; immunofluorescence imaging; nuclear translocation activity, % at 5 µM;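 active means nuclear translocation activity above 50% at 5 µM, with a well cell count of 50 or more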;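 further: per-cell ratio of nuclear to cytoplasmic median beta-catenin stain intensity; plate controls were DMSO negative control for no effect and GSK-3 inhibitor IX positive control for full effect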
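assay system = human HeLa cells, endogenous beta-catenin | times = compound treatment 24 h, 37°C, 5% CO2 | detection = Anti-beta-catenin immunofluorescence on PFA-fixed, Triton-permeabilized cells, DAPI nuclei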
Lmaj promast = reduces viability of Leishmania major promastigotes | resazurin fluorescence viability | inhibition, % at 10 µM | 200,000 compounds, 9% hits; in the data active means inhibition above about 50%;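 further: promastigotes grown with compound for 44 hours at 28 °C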
APP transl inh = APP translation inhibition; SH-SY5Y APP 5'UTR-luciferase reporter, luminescence; inhibition, % at 2 µM; 190,000 compounds, 0.82% hits; AID 1285;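 active means inhibition above a set limit, derived from the sample mean plus 3 SD, cut at about 45% in these data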
BaF3 parental = counter-screen for JAK2V617F inhibitors: parental Ba/F3 viability inhibitors; CellTiter-Glo ATP luminescence; inhibition, % at 5.6 µM; 220,000 compounds, 1.1% hits;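 active means inhibition above a per-campaign cutoff, the mean inhibition of all tested compounds plus 3 SD, cut at about 27% in these data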;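 further: 0% = DMSO wells and 100% = JAK Inhibitor I control wells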
Ba/F3 V617F tox = loss of viability in JAK2V617F-driven Ba/F3 cells; Ba/F3 EpoR-JAK2V617F viability, ATP luminescence; inhibition, % at 5.6 µM; 220,000 compounds, 1.1% hits; AID 1446;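 active means inhibition above the campaign mean plus 3 SD over all tested compounds, cut at about 24% in these data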;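 further: cytokine-independent growth of Ba/F3 cells driven by EpoR plus mutant JAK2; 0% = DMSO-treated cells and 100% = JAK inhibitor I control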
The depositor's hits bear a star; x = not tested or not shown. Most compounds without a hit are left out; they make up all but 9.6% or so of the library.

SMILES	MT stabilizer	b-catenin transl	Lmaj promast	APP transl inh	BaF3 parental	Ba/F3 V617F tox
C=CCNC(=O)c1ccc(-n2cccc2)cc1	3	-1	-10	-14	7	1
COc1cc(-c2nnc3n(CCc4ccccc4)c(=O)c4ccccc4n23)cc(OC)c1OC	2	x	72*	-11	6	4
Cc1sc2ncnc(NCC(C)(C)N3CCOCC3)c2c1C	3	-3	35	9	37*	21
COC(=O)c1sc(OC)cc1OCc1ccc(C)cc1	1	-9	-5	5	3	-5
CCOc1ccc(N=C(C)C2=C(O)c3ccccc3C2=O)cc1	x	1	x	x	2	-2
O=C(CCC(=O)N(CC(=O)NC1CCCC1)C1CCCCC1)Nc1ccccn1	1	2	-4	2	12	1
CCC(C)c1ccc(NC(=S)NC2CCN(Cc3ccccc3)CC2)cc1 (centres undefined)	3	0	87*	18	10	2
COc1ccc2c3c(cccc13)N(C)N=C2C	5	1	100*	-6	4	3
Cc1cccc(C)c1NC(=O)CN(C)C(=O)/C=C/c1cccs1	5	x	52*	-1	5	0
CC1CC(N(C(=O)c2ccccc2Cl)c2ccccc2)c2ccccc2N1 (centres undefined)	25	3	12	5	1	2
C1CCC(n2nnnc2CN2CCN(C3CCCC3)CC2)CC1	2	-2	90*	-3	4	3
CC(C)(C)NC(=O)NC(=O)CSc1nnc(COc2ccccc2Cl)o1	1	4	-8	-3	2	2
O=C(NCCc1ccccc1)C1CCN(C2CCN(C(=O)CC3=CCCCC3)CC2)CC1	3	1	-1	0	5	1
COc1ccccc1N1CCN(C(=O)c2oc3cc(C)cc(C)c3c2C)CC1	25*	1	7	-12	-1	-4
Cc1cc(C2=NNC(=NC3CC3)SC2)c(C)n1-c1ccccc1F	3	x	77*	70*	4	-1
CCC(CC)c1nnc(NC(=O)c2cc(-c3ccccc3)nc3ccccc23)s1	4	0	-5	-2	1	-5
ON/C=N/C(=S)Nc1ncc(C(F)(F)F)cc1Cl	3	-6	90*	2	62*	56*
Cc1ccc2cc(/C=N/NC(=O)CN3CCCCC3)c(Cl)nc2c1	2	-1	0	-6	0	-1
Cc1ccc(S(=O)(=O)N(C)C)cc1NC(=S)NC(=O)C12CC3CC(CC(C3)C1)C2	4	-2	-5	12	6	0
C=C(C)CNC(=S)N/N=C/C1=CCC2CC1C2(C)C (centres undefined)	3	2	100*	7	4	-3
Cc1onc(C(=O)N2C(C)CCCC2C)c1[N+](=O)[O-] (centres undefined)	3	-2	-2	-1	12	4
O=[N+]([O-])/C=C/c1cn(Cc2ccc(Cl)cc2)c2ccccc12	2	-1	99*	-8	0	-4
CC(=O)Nc1ccc(Nc2ncnc3c2cnn3-c2ccc(C)cc2C)cc1	4	4	68*	x	2	-2
CC1=C(C(=O)Nc2ccccc2C)C(c2ccc(C)o2)n2c(s/c(=C/c3ccccc3)c2=O)=N1 (centres undefined)	1	0	75*	-3	6	0
CCn1c2ccccc2c2cc(CN3CCN(Cc4cc(OC)ccc4O)CC3)ccc21	2	-2	34	-5	6	4
SMILES	MT stabilizer	b-catenin transl	Lmaj promast	APP transl inh	BaF3 parental	Ba/F3 V617F tox
CC(C)(C)C(=O)Nc1ccccc1C(=O)Nc1ccccn1	3	-2	1	4	3	-1
COc1cccc(CC2(CO)CCCN(Cc3cnn(-c4ccccc4)c3)C2)c1 (centres undefined)	2	-1	90*	-5	15	4
NNC(=O)c1sccc1OCc1ccc(F)cc1	2	8	-2	-28	3	-6
Cc1nc(C)c(C(=O)Nc2ccc(Oc3ccccc3)cc2)o1	3	0	76*	8	9	5
CC(=O)c1ccc(-c2ccc(C(=O)NC3CCCCCC3)o2)cc1	2	-1	15	16	-1	-1
C/C(=N\NC(=O)CCc1ccc(S(=O)(=O)N2CCOCC2)cc1)c1ccc(OC(F)F)cc1	11	-2	-6	0	5	0
O=C(NCc1ccc2c(c1)OCO2)c1ccc(S(=O)(=O)N2CCCCC2)cc1	2	-1	6	-8	2	-2
CN(C)c1cc[n+](CC(=O)c2ccc(OC(F)F)cc2)cc1	x	0	x	x	47*	40*
Cc1ccc(CN2CCN(Cc3nc(C(C)C)cs3)CC2CCO)cc1 (centres undefined)	3	5	74*	2	1	-2
CCc1ccc(C2=NNC(=Nc3c(C)n(C)n(-c4ccccc4)c3=O)SC2)cc1	4	-2	-5	9	5	-4
COc1ccccc1N1CCN(S(=O)(=O)c2ccc3c(c2)n(C)c(=O)n3C)CC1	3	3	-9	3	11	-1
CN(C)CCOc1ccccc1-c1ccccc1	2	1	6	6	2	-2
CCN(CC)S(=O)(=O)c1ccc(NC(=O)c2ccc(Sc3nncn3C)c([N+](=O)[O-])c2)cc1	6	1	-4	9	4	-2
CCC(C)(C)C1CCC(=NNC(=S)Nc2cccnc2)CC1 (centres undefined)	3	-6	0	-17	6	1
CCN(CCCNC(=O)C1c2ccccc2C(=O)N(CCOC)C1c1ccc(F)cc1)Cc1ccccc1 (centres undefined)	5	-2	99*	-3	0	-3
NC(=S)n1[nH]c(-c2ccc([N+](=O)[O-])cc2)c(N=Nc2ccc(Cl)cc2)c1=O	3	-2	97*	30	8	5
FC(F)Sc1ccc(-n2cc(-c3ccc(Cl)cc3)[n+]3c2CCC3)cc1	2	0	31	4	36*	25*
CCSc1ncc(/C=N/Nc2ccccc2)n1C	1	-1	15	-23	0	-2
CCn1c(C)c(CS(=O)(=O)c2ccccc2)[nH]c1=O	3	0	-1	13	-1	-2
N/C(=N\NS(=O)(=O)c1ccccc1C(F)(F)F)c1ccccn1	x	-3	x	x	-2	-1
CSc1cccc(NC(=O)Nc2ccccc2C(N)=O)c1	x	2	x	x	-2	0
Cc1cc(C)cc(C(=O)NC(CC(N)=O)c2ccc(NC3CCCCC3)c([N+](=O)[O-])c2)c1 (centres undefined)	x	-1	x	x	x	x
O=C(c1ccccc1)c1cc(Cl)ccc1N1C(=O)C=CC1=O	4	-3	-3	80*	11	6
